Data on 31 compounds can be found in ChEMBL document CHEMBL3352198, “Design, synthesis, biological evaluation of substituted benzofurans as DNA gyraseB inhibitors of Mycobacterium tuberculosis” (Bioorg Med Chem, 2014).

One data set deals with DNA gyrase subunit B (Mycobacterium smegmatis, UniProt P0C559). Briefly: Inhibition of 6-His-tagged Mycobacterium smegmatis GyrB expressed in Escherichia coli BL21 (DE3) pLysS cells incubated for 100 mins in presence of ATP by malachite green dye based ATP assay. Also on record: species or system Mycolicibacterium smegmatis.
For data set [1], the target named is DNA gyrase subunit A/DNA gyrase subunit B (Mycobacterium tuberculosis (strain ATCC 25618 / H37Rv), UniProt P9WG45+P9WG47). Put plainly: Inhibition of Mycobacterium tuberculosis DNA gyrase supercoiling activity using relaxed pBR322 substrate incubated for 30 mins by ethidium bromide staining method.
Data set [2] concerns Mycobacterium tuberculosis. Briefly: Antibacterial activity against Mycobacterium tuberculosis H37Rv after 7 days by microplate alamar blue assay method. To be noted: 168 h. The data set is classed as functional. The method in brief: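 Mtb H37Rv inoculum taken from fresh LJ medium, resuspended in 7H9-S (7H9, 0.1% casitone, 0.5% glycerol, OADC), adjusted to McFarland No. 1 and diluted 1:20. Two-fold serial drug dilutions in 7H9-S, with growth and sterile controls. Incubated 7 days at 37 °C, alamar blue added, reincubated overnight. MIC taken as lowest concentration preventing the blue-to-pink colour change.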

Data set [3] can be described thus: Cytotoxicity against mouse RAW264.7 cells assessed as inhibition of cell viability at 100 uM after 48 hrs by MTT assay. The data set is classed as cell-based. To be noted: read-out: INH. The procedure, abridged: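 RAW 264.7 mouse macrophages, 5 × 10^5 cells per well, exposed to compounds at 37 °C, 5% CO2 for 48 h. MTT added about 4 h before the end, then supernatant removed and DMSO added. Absorbance read at 560 nm against blank, triplicate wells per concentration, result expressed as % inhibition.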

Data set [4] concerns the target DNA gyrase subunit B (Staphylococcus aureus) (UniProt P0A0K8). Briefly: Inhibition of Staphylococcus aureus GyrB at 50 uM.
Data set [5] concerns the target DNA gyrase subunit B (Escherichia coli) (UniProt P0AES6). Put plainly: Inhibition of Escherichia coli GyrB at 50 uM.
Data set [6] deals with DNA gyrase subunit B (Mycobacterium smegmatis) (UniProt P0C559). To be noted: Mycolicibacterium smegmatis.

≈ marks a conversion by molar mass, not a printed value. Calls of active or inactive are those of the source. The calls are words filed in the database; no cut-off is given here.

Sequence of DNA gyrase subunit B (P0C559 whole entry): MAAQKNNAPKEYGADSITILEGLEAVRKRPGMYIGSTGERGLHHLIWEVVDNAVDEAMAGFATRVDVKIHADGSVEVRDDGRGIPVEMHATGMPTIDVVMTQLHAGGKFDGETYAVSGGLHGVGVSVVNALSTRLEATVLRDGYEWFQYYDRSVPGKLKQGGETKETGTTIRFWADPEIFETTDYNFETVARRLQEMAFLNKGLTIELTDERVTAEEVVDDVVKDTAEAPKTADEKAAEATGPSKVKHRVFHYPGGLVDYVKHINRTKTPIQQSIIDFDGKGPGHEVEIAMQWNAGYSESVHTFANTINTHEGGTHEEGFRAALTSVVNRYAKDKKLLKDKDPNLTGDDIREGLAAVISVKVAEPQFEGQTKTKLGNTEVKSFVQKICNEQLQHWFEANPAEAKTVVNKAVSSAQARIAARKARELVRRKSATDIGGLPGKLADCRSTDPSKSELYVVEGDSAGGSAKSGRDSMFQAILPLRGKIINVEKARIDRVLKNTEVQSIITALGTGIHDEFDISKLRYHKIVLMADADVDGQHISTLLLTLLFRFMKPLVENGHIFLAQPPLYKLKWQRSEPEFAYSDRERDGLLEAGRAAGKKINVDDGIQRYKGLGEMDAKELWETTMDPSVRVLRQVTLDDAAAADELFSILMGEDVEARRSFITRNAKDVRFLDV
Sequence of DNA gyrase subunit A/DNA gyrase subunit B (P9WG45 whole entry): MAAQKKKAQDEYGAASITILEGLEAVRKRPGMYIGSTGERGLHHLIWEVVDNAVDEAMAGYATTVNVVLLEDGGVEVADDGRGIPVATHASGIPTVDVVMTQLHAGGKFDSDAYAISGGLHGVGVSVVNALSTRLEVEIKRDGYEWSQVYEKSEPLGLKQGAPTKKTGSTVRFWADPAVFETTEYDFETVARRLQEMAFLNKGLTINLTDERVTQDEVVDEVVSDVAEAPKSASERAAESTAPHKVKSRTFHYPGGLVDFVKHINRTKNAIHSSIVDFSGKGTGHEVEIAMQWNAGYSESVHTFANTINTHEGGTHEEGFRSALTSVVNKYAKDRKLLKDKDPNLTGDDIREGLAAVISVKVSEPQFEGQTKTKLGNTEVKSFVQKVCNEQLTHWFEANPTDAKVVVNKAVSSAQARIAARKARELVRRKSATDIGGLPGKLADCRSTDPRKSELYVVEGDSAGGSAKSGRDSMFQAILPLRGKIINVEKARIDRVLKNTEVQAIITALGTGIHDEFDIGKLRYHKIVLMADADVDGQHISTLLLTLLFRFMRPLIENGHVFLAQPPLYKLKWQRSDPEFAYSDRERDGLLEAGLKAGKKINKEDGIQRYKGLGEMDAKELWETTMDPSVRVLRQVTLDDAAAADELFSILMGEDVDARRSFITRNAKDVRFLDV
Sequence of DNA gyrase subunit A/DNA gyrase subunit B (P9WG47 whole entry): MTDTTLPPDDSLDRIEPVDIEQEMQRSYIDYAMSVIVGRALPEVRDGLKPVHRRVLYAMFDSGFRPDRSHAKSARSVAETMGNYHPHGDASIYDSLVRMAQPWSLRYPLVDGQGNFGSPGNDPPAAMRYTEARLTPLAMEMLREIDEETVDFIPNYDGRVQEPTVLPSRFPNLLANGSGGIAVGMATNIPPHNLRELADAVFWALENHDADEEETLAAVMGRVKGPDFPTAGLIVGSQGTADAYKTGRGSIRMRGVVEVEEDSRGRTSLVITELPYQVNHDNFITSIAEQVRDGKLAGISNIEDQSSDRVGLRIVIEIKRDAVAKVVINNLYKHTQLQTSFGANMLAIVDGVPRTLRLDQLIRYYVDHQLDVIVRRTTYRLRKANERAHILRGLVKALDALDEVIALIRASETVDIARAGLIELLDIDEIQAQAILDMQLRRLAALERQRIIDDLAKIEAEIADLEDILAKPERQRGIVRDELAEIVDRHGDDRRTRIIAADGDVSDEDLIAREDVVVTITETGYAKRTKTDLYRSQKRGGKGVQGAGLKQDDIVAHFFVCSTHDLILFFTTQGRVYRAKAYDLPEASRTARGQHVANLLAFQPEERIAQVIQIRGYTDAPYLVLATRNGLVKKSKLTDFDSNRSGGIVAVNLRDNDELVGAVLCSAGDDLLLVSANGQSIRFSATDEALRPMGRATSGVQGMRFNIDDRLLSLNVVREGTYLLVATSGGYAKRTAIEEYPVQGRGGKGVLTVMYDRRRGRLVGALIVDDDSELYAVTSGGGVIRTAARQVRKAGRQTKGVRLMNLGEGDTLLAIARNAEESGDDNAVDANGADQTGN
Sequence of DNA gyrase subunit B (Mycobacterium smegmatis) (P0C559 2-675 limits assumed): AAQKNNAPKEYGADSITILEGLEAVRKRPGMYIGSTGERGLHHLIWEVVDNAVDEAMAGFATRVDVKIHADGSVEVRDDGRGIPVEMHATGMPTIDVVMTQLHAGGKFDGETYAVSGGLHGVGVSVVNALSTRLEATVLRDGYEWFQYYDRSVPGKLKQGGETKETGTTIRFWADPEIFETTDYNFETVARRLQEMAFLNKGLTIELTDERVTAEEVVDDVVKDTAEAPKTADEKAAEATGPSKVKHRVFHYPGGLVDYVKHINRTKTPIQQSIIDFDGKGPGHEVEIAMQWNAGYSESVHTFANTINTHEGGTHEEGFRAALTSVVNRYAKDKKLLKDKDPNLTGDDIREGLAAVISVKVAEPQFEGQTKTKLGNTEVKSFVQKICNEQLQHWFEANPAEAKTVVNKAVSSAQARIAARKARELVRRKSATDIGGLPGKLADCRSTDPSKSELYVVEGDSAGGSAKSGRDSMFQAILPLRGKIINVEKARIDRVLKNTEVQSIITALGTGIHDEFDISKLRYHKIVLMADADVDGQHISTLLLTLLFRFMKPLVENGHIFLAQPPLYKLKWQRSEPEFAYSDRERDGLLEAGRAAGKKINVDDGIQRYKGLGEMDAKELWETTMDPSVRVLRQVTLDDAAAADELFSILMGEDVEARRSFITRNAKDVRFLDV
Sequence of DNA gyrase subunit B (Staphylococcus aureus) (P0A0K8 2-644 limits assumed): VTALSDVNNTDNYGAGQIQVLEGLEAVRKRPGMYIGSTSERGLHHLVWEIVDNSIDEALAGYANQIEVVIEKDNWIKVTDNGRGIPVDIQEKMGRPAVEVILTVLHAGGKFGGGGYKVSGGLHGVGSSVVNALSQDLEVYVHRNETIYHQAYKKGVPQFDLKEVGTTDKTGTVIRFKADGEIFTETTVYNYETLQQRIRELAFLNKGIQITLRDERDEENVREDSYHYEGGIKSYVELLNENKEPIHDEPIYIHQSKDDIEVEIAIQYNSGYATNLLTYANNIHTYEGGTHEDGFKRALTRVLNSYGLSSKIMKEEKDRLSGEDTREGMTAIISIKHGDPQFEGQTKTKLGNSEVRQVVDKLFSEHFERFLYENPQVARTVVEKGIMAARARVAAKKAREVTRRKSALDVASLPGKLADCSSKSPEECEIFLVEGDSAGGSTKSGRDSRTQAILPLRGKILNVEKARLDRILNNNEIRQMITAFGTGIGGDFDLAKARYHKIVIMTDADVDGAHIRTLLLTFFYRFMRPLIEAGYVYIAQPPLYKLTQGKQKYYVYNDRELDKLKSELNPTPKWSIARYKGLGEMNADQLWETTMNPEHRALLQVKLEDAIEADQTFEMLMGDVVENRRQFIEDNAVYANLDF

On to `CCOC(=O)c1cc2cc(N3CCN(C(=O)c4ccc(C5CCOCC5)cc4)CC3)ccc2o1`, for which the IC50 was found to be 6.7 µM on DNA gyrase subunit B and 0.91 µM in data set [1]. Also, the MIC in data set [2] was 9.8 µM (≈ 4.53 µg/mL). Moreover, the cytotoxicity at 48 h, 100 µM in data set [3] was found to be 6.75%.
Taken in the same sequence, the figures for `CCOC(=O)c1cc2cc(N3CCN(C(=O)c4ccco4)CC3)ccc2o1` were 37.3 µM, 24.4 µM, 43.6 µM (≈ 16.1 µg/mL) and 17%.
In the case of `CCOC(=O)c1cc2cc(N3CCN(C(=O)C4CCN(C(=O)OC(C)(C)C)CC4)CC3)ccc2o1`, the half-inhibitory concentration (IC50) on DNA gyrase subunit B came out at 3.2 µM; in data set [1], 0.81 µM. The MIC in data set [2] is 9.18 µM (≈ 4.46 µg/mL). Also, in data set [3], the cytotoxicity at 48 h, 100 µM came out at 3.21%. For the same compound, the inhibition entry in data set [4] and in data set [5] was “inactive” in each case. The ΔTm in data set [6] came out at 2.7 °C.
In data set [2], `CCOC(=O)c1sc(-c2ccccc2)nc1N1CCC(NCc2ccc(F)cc2)CC1` showed a minimal inhibitory concentration (MIC) of 28.4 µM (≈ 12.5 µg/mL).
As for `CCOC(=O)c1cc2cc(N3CCN(C(=O)Cc4ccc(OC)cc4)CC3)ccc2o1`, the IC50 on DNA gyrase subunit B was found to be 10.2 µM; in data set [1], 7.4 µM. Besides, in data set [2], inhibition of growth (MIC) required 18.2 µM (≈ 7.68 µg/mL). Also, in data set [3], the cytotoxicity at 48 h, 100 µM came out at 7.39%.
As for `CCOC(=O)c1cc2cc(N3CCN(C(=O)c4c(Cl)cccc4Cl)CC3)ccc2o1`, the half-maximal inhibitory concentration (IC50) came out at 10.7 µM at DNA gyrase subunit B and 3.1 µM in data set [1]. In data set [2], the MIC was determined as 10 µM (≈ 4.49 µg/mL). In addition, the cytotoxicity at 48 h, 100 µM in data set [3] worked out at 6.98%.
Taken in the same sequence, the figures for `CCOC(=O)c1cc2cc(N3CCN(C(=O)Cc4ccccc4)CC3)ccc2o1` were 9.2 µM, 6.81 µM, 12.3 µM (≈ 4.84 µg/mL) and 15.1%.
Regarding `CCOC(=O)c1cc2cc(N3CCN(C(=O)COc4ccccc4)CC3)ccc2o1`, the IC50 at DNA gyrase subunit B turned out to be 3.97 µM; in data set [1], 1.14 µM. The compound also had an MIC in data set [2] of 9.35 µM (≈ 3.82 µg/mL). For the same compound, in data set [3], the cytotoxicity at 48 h, 100 µM was 7.65%.
Consider `CCOC(=O)c1cc2cc(N3CCN(C(=O)C4Cc5ccccc5N4)CC3)ccc2o1` (stereo unspecified), for which the values for the IC50 (at DNA gyrase subunit B; in data set [1]) were 3.89 µM and 0.84 µM, respectively. In data set [2], this compound had a minimum inhibitory concentration (MIC) of 9.23 µM (≈ 3.87 µg/mL). For the same compound, in data set [3], the cytotoxicity at 48 h, 100 µM was determined as 29.8%.
Take `CCOC(=O)c1cc2cc(N3CCN(C(=O)CC(C)C)CC3)ccc2o1`: the IC50 was determined as 41.1 µM on DNA gyrase subunit B and 29.1 µM in data set [1]. The MIC in data set [2] was determined as 32.1 µM (≈ 11.5 µg/mL). The cytotoxicity at 48 h, 100 µM in data set [3] amounted to 8.71%.
In the case of `CCOC(=O)c1cc2cc(N3CCN(C(=O)c4c(F)cccc4F)CC3)ccc2o1`, the figures for the IC50 (at DNA gyrase subunit B; in data set [1]) were 6.21 µM and 2.9 µM, respectively. This compound displayed an MIC in data set [2] of 11.6 µM (≈ 4.81 µg/mL). In data set [3], the cytotoxicity at 48 h, 100 µM is 7.54%.
Taken in the same sequence, the figures for `CCOC(=O)c1cc2cc(N3CCN(C(=O)c4ccccc4OC(F)(F)F)CC3)ccc2o1` were 29.2 µM, 15.6 µM, 30.2 µM (≈ 14 µg/mL) and 27%.
`CCOC(=O)c1cc2cc(N3CCN(C(=O)Cc4c(F)cc(F)cc4F)CC3)ccc2o1`: the IC50 was determined as 12.4 µM at DNA gyrase subunit B and 6.1 µM in data set [1]. Further, 17.1 µM (≈ 7.61 µg/mL) was the least that counted as inhibitory in data set [2] (MIC). Further, the cytotoxicity at 48 h, 100 µM in data set [3] amounted to 14%.
For the compound `CCOC(=O)c1cc2cc(N3CCN(C(=O)Cc4ccc(Cl)cc4)CC3)ccc2o1`, the IC50 on DNA gyrase subunit B was 14.5 µM; in data set [1], 8.9 µM. In addition, the lowest concentration to inhibit growth in data set [2] (MIC) was 20.2 µM (≈ 8.63 µg/mL). The cytotoxicity at 48 h, 100 µM in data set [3] amounted to 29.2%.
Taken in the same sequence, the figures for `CCOC(=O)c1cc2cc(N3CCN(C(=O)CCc4ccc(F)cc4)CC3)ccc2o1` were 6.14 µM, 3.13 µM, 9.57 µM (≈ 4.06 µg/mL) and 14.7%.
Regarding `CCOC(=O)c1cc2cc(N3CCN(C(=O)c4cccc(OC)c4)CC3)ccc2o1`, the IC50 on DNA gyrase subunit B is 5.01 µM; in data set [1], 2.52 µM. In data set [2], this compound returned a minimal inhibitory concentration (MIC) of 9.67 µM (≈ 3.95 µg/mL). For the same compound, the cytotoxicity at 48 h, 100 µM in data set [3] was 15.3%.
Regarding `CCOC(=O)c1cc2cc(N3CCN(C(=O)c4c(F)cc(OC)cc4F)CC3)ccc2o1`, the IC50 is 24.2 µM at DNA gyrase subunit B and 9.8 µM in data set [1]. The compound also showed an MIC in data set [2] of 25.4 µM (≈ 11.3 µg/mL). Further, the cytotoxicity at 48 h, 100 µM in data set [3] was found to be 7.03%.
Take `CCOC(=O)c1cc2cc(N3CCN(C(=O)c4cccnc4Cl)CC3)ccc2o1`: the half-inhibitory concentration (IC50) at DNA gyrase subunit B came out at 7.94 µM; in data set [1], 1.5 µM. The same compound yielded an MIC in data set [2] of 11 µM (≈ 4.54 µg/mL). Also, the cytotoxicity at 48 h, 100 µM in data set [3] was found to be 7.55%.
Taken in the same sequence, the figures for `CCOC(=O)c1cc2cc(N3CCN(C(=O)c4ccc(C(F)(F)F)cc4)CC3)ccc2o1` were 52.1 µM, 45.1 µM, 54 µM (≈ 24.1 µg/mL) and 3.5%.
`CC1COc2c(N3CCN(C)CC3)c(F)cc3c(=O)c(C(=O)O)cn1c23` (stereo unspecified) [OFLOXACIN] registered an MIC in data set [2] of 2.16 µM (≈ 0.781 µg/mL).
On to `CCOC(=O)c1cc2cc(N3CCN(C(=O)c4nccnc4Cl)CC3)ccc2o1`, for which the IC50 was 12.7 µM at DNA gyrase subunit B and 3.12 µM in data set [1]. This compound also yielded an MIC in data set [2] of 13.9 µM (≈ 5.77 µg/mL). In addition, in data set [3], the cytotoxicity at 48 h, 100 µM worked out at 30.1%.
For `CCOC(=O)c1cc2cc(N3CCN(C(=O)c4ncccc4C(F)(F)F)CC3)ccc2o1`, the results for the IC50 (at DNA gyrase subunit B; in data set [1]) were 23.4 µM and 7.81 µM, respectively. The same compound returned a minimal inhibitory concentration (MIC) in data set [2] of 26.7 µM (≈ 11.9 µg/mL). In addition, the cytotoxicity at 48 h, 100 µM in data set [3] was found to be 14%.
In the case of `CO[C@@H]1[C@@H](OC(N)=O)[C@@H](O)[C@H](Oc2ccc3c(O)c(NC(=O)c4ccc(O)c(CC=C(C)C)c4)c(=O)oc3c2C)OC1(C)C` [NOVOBIOCIN], in data set [2], the minimal inhibitory concentration (MIC) is greater than 200 µM. For the same compound, the cytotoxicity at 48 h, 100 µM in data set [3] was determined as 19.4%.
In the case of `CCOC(=O)c1cc2cc(N3CCN(C(=O)CC4CCCCC4)CC3)ccc2o1`, the IC50 was found to be 36.3 µM on DNA gyrase subunit B and 25.2 µM in data set [1]. Further, in data set [2], the MIC turned out to be 38.4 µM (≈ 15.3 µg/mL). Also, in data set [3], the cytotoxicity at 48 h, 100 µM was determined as 31.4%.
In the case of `COc1c(N2C[C@@H]3CCCN[C@@H]3C2)c(F)cc2c(=O)c(C(=O)O)cn(C3CC3)c12` [MOXIFLOXACIN], the IC50 on DNA gyrase subunit B was greater than 50 µM. Moreover, in data set [2], the MIC amounted to 8.6 µM (≈ 3.45 µg/mL).
`CC[C@@H](CO)NCCN[C@@H](CC)CO` [ETHAMBUTOL] returned an MIC in data set [2] of 9.84 µM (≈ 2.01 µg/mL).
Turning to `CCOC(=O)c1cc2cc(N3CCN(C(=O)c4cccc5ccccc45)CC3)ccc2o1`, the half-inhibitory concentration (IC50) came to 9.08 µM at DNA gyrase subunit B and 3.6 µM in data set [1]. In addition, the MIC in data set [2] was found to be 13.2 µM (≈ 5.64 µg/mL). Besides, the cytotoxicity at 48 h, 100 µM in data set [3] amounted to 3.64%.
With `CCOC(=O)c1cc2cc(N3CCN(C(=O)c4ccccc4C(F)(F)F)CC3)ccc2o1`, the IC50 amounted to 36.9 µM at DNA gyrase subunit B and 26.3 µM in data set [1]. Besides, the MIC in data set [2] is 38.4 µM (≈ 17.2 µg/mL). In addition, the cytotoxicity at 48 h, 100 µM in data set [3] worked out at 14%.
With `NNC(=O)c1ccncc1` [ISONIAZID], inhibition of growth in data set [2] (MIC) required 0.66 µM (≈ 0.0905 µg/mL).
Turning to `CCOC(=O)c1cc2cc(N3CCN(C(=O)Cc4ccc(Br)cc4)CC3)ccc2o1`, the values for the concentration for half-maximal inhibition (IC50) (on DNA gyrase subunit B; in data set [1]) were 16.6 µM and 5.2 µM, respectively. For the same compound, the MIC in data set [2] worked out at 19.8 µM (≈ 9.33 µg/mL). The cytotoxicity at 48 h, 100 µM in data set [3] is 53%.
Take `CCOC(=O)c1cc2cc(N3CCN(C(=O)Cc4ccc(F)cc4)CC3)ccc2o1`: the IC50 stood at 38.4 µM on DNA gyrase subunit B and 26.9 µM in data set [1]. In data set [2], this compound registered an MIC of 40.2 µM (≈ 16.5 µg/mL). Also, the cytotoxicity at 48 h, 100 µM in data set [3] stood at 30.4%.
